# Laboratory results as given in ChEMBL document CHEMBL1255375, “Mutational events in cefotaximase extended-spectrum beta-lactamases of the CTX-M-1 cluster involved in ceftazidime resistance” (2008).
# Legend:
# [1] = test system: Escherichia coli; assay: Antimicrobial activity against Escherichia coli MI1443 harboring A77V and P167S mutations in beta lactamase CTX-M-10 by E-test; type: functional
# Outline: (§1)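 E-test MICs on E. coli MI1443 carrying artificial blaCTX-M derivatives. Each gene was cloned into pBGS18– at EcoRI/PstI, transformed into MI1443, selected with kanamycin 50 µg/ml, and sequenced to confirm the mutation. Agents: cefotaxime, ceftazidime, cefepime, cefuroxime, amoxicillin-clavulanate.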
# [2] = test system: Escherichia coli; assay: Antimicrobial activity against Escherichia coli GB20 harboring V27A, Q38R, A77V, P167S mutation in beta lactamase CTX-M-3 by broth microdilution method; type: functional
# [3] = test system: Escherichia coli; assay: Antimicrobial activity against Escherichia coli GB20 harboring P167S mutation in beta lactamase CTX-M-10 by broth microdilution method; type: functional
# [4] = test system: Escherichia coli; assay: Antimicrobial activity against Escherichia coli GB20 harboring V27A, Q38R, P167S mutation in beta lactamase CTX-M-3 by broth microdilution method; type: functional
# [5] = test system: Escherichia coli; assay: Antimicrobial activity against beta lactamase CTX-M-10 producing Escherichia coli GB20 by broth microdilution method; type: functional
# [6] = test system: Escherichia coli; assay: Antimicrobial activity against beta lactamase CTX-M-10 producing Escherichia coli MI1443 by broth microdilution
# [7] = test system: Escherichia coli; assay: Antimicrobial activity against Escherichia coli MI1443 harboring V27A, Q38R, A77V and D240G mutations in beta lactamase CTX-M-3 by E-test; type: functional; outline: as §1
# [8] = test system: Escherichia coli; assay: Antimicrobial activity against Escherichia coli GB20 harboring V27A, Q38R mutations in beta lactamase CTX-3 by broth microdilution method; type: functional
# [9] = test system: Escherichia coli; assay: Antimicrobial activity against Escherichia coli MI1443 harboring V27A, Q38R, N106S and P167S mutations in beta lactamase CTX-M-3 by E-test; type: functional
# Outline: (§2)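 MICs by E-test. Host is E. coli MI1443 carrying an artificial blaCTX-M derivative made by PCR and cloned into pBGS18- (EcoRI/PstI). Transformants were selected on kanamycin 50 µg/ml and the mutation was confirmed by sequencing. Agents tested: cefotaxime, ceftazidime, cefepime, cefuroxime and amoxicillin-clavulanate.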
# [10] = test system: Escherichia coli; assay: Antimicrobial activity against Escherichia coli GB20 harboring V27A, Q38R, A77V, N114D, A140S, P167S, D288N mutations in beta lactamase CTX-M-1 by broth microdilution method; type: functional
# [11] = test system: Escherichia coli; assay: Antimicrobial activity against Escherichia coli GB20 harboring V27A, Q38R, A77V, N114D, A140S, D288N mutations in beta lactamase CTX-M-1 by broth microdilution method; type: functional
# [12] = test system: Escherichia coli; assay: Antimicrobial activity against Escherichia coli MI1443 harboring V27A, Q38R, N106S mutations in beta lactamase CTX-M-3 by E-test; type: functional; outline: as §2
# [13] = test system: Escherichia coli; assay: Antimicrobial activity against Escherichia coli MI1443 harboring V27A, Q38R, N106S and D240G mutations in beta lactamase CTX-M-3 by E-test; type: functional; outline: as §1
# [14] = test system: Escherichia coli; assay: Antimicrobial activity against Escherichia coli MI1443 harboring N106S and D240G mutations in beta lactamase CTX-M-10 by E-test; type: functional; outline: as §1
# [15] = test system: Escherichia coli; assay: Antimicrobial activity against Escherichia coli MI1443 harboring N106S mutation in beta lactamase CTX-M-10 by E-test; type: functional; outline: as §1
# [16] = test system: Escherichia coli; assay: Antimicrobial activity against Escherichia coli MI1443 harboring P167S and D240G mutations in beta lactamase CTX-M-10 by E-test; type: functional; outline: as §2
# [17] = test system: Escherichia coli; assay: Antimicrobial activity against Escherichia coli MI1443 harboring A77V mutation in beta lactamase CTX-M-10 by E-test; type: functional; outline: as §2
# [18] = test system: Escherichia coli; assay: Antimicrobial activity against Escherichia coli MI1443 harboring V27A, Q38R, D240G mutations in beta lactamase CTX-M-15 by broth microdilution method; type: functional
# [19] = test system: Escherichia coli; assay: Antimicrobial activity against Escherichia coli MI1443 harboring A77V and D240G mutations in beta lactamase CTX-M-10 by E-test; type: functional; outline: as §1
# [20] = test system: Escherichia coli; assay: Antimicrobial activity against Escherichia coli MI1443 harboring V27A, Q38R, A77V mutations in beta lactamase CTX-M-3 by E-test; type: functional; outline: as §2
# [21] = test system: Escherichia coli; assay: Antimicrobial activity against Escherichia coli MI1443 harboring V27A, Q38R, P167S and D240G mutations in beta lactamase CTX-M-3 by E-test; type: functional; outline: as §2
# [22] = test system: Escherichia coli; assay: Antimicrobial activity against Escherichia coli GB20 harboring V27A, Q38R, A77V, N114D, A140S, P167T, D288N mutations in beta lactamase CTX-M-1 by broth microdilution method; type: functional
# [23] = test system: Escherichia coli; assay: Antimicrobial activity against Escherichia coli GB20 harboring D240G mutation in beta lactamase CTX-M-10 by broth microdilution method; type: functional
# [24] = test system: Escherichia coli; assay: Antimicrobial activity against Escherichia coli MI1443 harboring V27A, Q38R, A77V, N114D, A140S, D240G, D288N mutations in beta lactamase CTX-M-32 by broth microdilution method; type: functional
# [25] = test system: Escherichia coli; assay: Antimicrobial activity against Escherichia coli MI1443 harboring V27A and Q38R mutations in beta lactamase CTX-M-10 by E-test; type: functional; outline: as §1
# [26] = test system: Escherichia coli; assay: Antimicrobial activity against Escherichia coli MI1443 harboring N106S and P167S mutations in beta lactamase CTX-M-10 by E-test; type: functional; outline: as §1
Structure (SMILES),MIC [1] [µg/mL],MIC [2] [µg/mL],MIC [3] [µg/mL],MIC [4] [µg/mL],MIC [5] [µg/mL],MIC [6] [µg/mL],MIC [7] [µg/mL],MIC [8] [µg/mL],MIC [9] [µg/mL],MIC [10] [µg/mL],MIC [11] [µg/mL],MIC [12] [µg/mL],MIC [13] [µg/mL],MIC [14] [µg/mL],MIC [15] [µg/mL],MIC [16] [µg/mL],MIC [17] [µg/mL],MIC [18] [µg/mL],MIC [19] [µg/mL],MIC [20] [µg/mL],other results
CO/N=C(\C(=O)N[C@@H]1C(=O)N2C(C(=O)O)=C(COC(N)=O)CS[C@H]12)c1ccco1 [CEFUROXIME],64,64,32,128,≥ 256,≥ 256,,,,,,,,,,,,,,,
CO/N=C(\C(=O)N[C@@H]1C(=O)N2C(C(=O)[O-])=C(C[N+]3(C)CCCC3)CS[C@H]12)c1csc(N)n1 [CEFEPIME],1,0.25,1,0.5,32,32,4,32,1.5,4,128,1.5,8,4,1,< 0.25,128,1,32,1.5,MIC [21]: 0.5 µg/mL; MIC [22]: 4 µg/mL; MIC [23]: 4 µg/mL; MIC [24]: 4 µg/mL; MIC [25]: 32 µg/mL; MIC [26]: 1 µg/mL
CC(C)(O/N=C(\C(=O)N[C@@H]1C(=O)N2C(C(=O)[O-])=C(C[n+]3ccccc3)CS[C@H]12)c1csc(N)n1)C(=O)O [CEFTAZIDIME],64,32,32,32,1,1,2,1,32,256,4,0.5,2,2,0.5,4,8,2,8,1,MIC [21]: 8 µg/mL; MIC [22]: 256 µg/mL; MIC [23]: 16 µg/mL; MIC [24]: 2 µg/mL; MIC [25]: 1 µg/mL; MIC [26]: 16 µg/mL
CO/N=C(\C(=O)N[C@@H]1C(=O)N2C(C(=O)O)=C(COC(C)=O)CS[C@H]12)c1csc(N)n1 [CEFOTAXIME],4,4,1,1,256,256,≥ 256,256,3,16,≥ 256,3,≥ 256,64,2,4,≥ 256,128,≥ 256,128,MIC [21]: 1.5 µg/mL; MIC [22]: 16 µg/mL; MIC [23]: ≥ 256 µg/mL; MIC [24]: 256 µg/mL; MIC [25]: 256 µg/mL; MIC [26]: 2 µg/mL
